# Assay results as given in ChEMBL document CHEMBL1944532, “Synthesis and evaluation of anticancer activity of some novel 6-aryl-2-(p-sulfamylphenyl)-pyridazin-3(2H)-ones” (Eur J Med Chem, 2012).
# Active and inactive are the calls of the source. The calls are words filed in the database; no cut-off is given here.
# What was measured:
# KM12 = assay: Cytotoxicity against human KM12 cells assessed as cell growth at 10 uM after 48 hrs by SRB assay; assay type: functional; details: KM12, 48 h, read-out: Activity
# Procedure, shortened: (§1)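 NCI primary single-dose screen at 10^-5 M against the full panel of about 60 human tumor cell lines. Cells were in RPMI-1640 with 5% fetal calf serum and 2 mM L-glutamine and preincubated 24 h. Compound was given in DMSO with 48 h exposure. Growth was estimated by sulforhodamine B protein assay.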
# NCI/ADR-RES = assay: Cytotoxicity against human NCI/ADR-RES cells after 48 hrs by SRB assay; assay type: functional
# Procedure, shortened: (§2)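 NCI five-dose screen on the ~60-line human tumor panel. Cells grown in RPMI-1640 with 5% fetal calf serum and 2 mM L-glutamine, seeded at line-dependent density and preincubated 24 h. Compound added from DMSO at 10-fold dilutions from 10^-4 to 10^-8 M, continuous exposure 48 h. Growth read by sulforhodamine B protein stain. GI50, TGI and LC50 derived per line.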
# A498 = assay: Cytotoxicity against human A498 cells assessed as cell growth at 10 uM after 48 hrs by SRB assay; assay type: functional; details: A498, 48 h, read-out: Activity
# Procedure, shortened: (§3)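 NCI primary single-dose screen at 10^-5 M against the ~60 human tumour cell line panel. Cells grown in RPMI-1640 with 5% fetal calf serum and 2 mM L-glutamine and pre-incubated 24 h before compound addition. Compound added from DMSO solution with 48 h exposure. Growth read by sulforhodamine B protein staining.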
# NCI-H522 = assay: Antitumor activity against human NCI-H522 cells implanted in mouse dosed qd for 4 days by formazan dye-based hollow fiber assay; assay type: functional, organism-based
# Procedure, shortened: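 Cells grown inside polyvinylidene fluoride hollow fibers; each line implanted into both intraperitoneal and subcutaneous compartments in mice. Compound given ip at two doses on a QD x 4 schedule. Fibers then recovered and viable cell mass measured by formazan dye conversion. Scored 2 per dose giving ≥50% reduction in viable cell mass (%T/C 50).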
# A549 [1] = assay: Cytotoxicity against human A549/ATCC cells assessed as cell growth at 10 uM after 48 hrs by SRB assay; assay type: functional; details: A549, 48 h, read-out: Activity; procedure, shortened: as §3
# TK-10 = assay: Cytotoxicity against human TK10 cells after 48 hrs by SRB assay; assay type: functional; details: TK-10, 48 h
# Procedure, shortened: (§4)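 NCI 60-cell-line five-dose screen. Cells were grown in 1640 medium with 5% fetal calf serum and 2 mM L-glutamine, with inoculum density set by cell line, and pre-incubated 24 h. Compound in DMSO was added at 10^-4 to 10^-8 M (10-fold steps) with 48 h continuous exposure. Growth was read by SRB protein assay, and GI50, TGI and LC50 were derived from dose-response.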
# CCRF-CEM = assay: Cytotoxicity against human CCRF-CEM cells after 48 hrs by SRB assay; assay type: functional
# Procedure, shortened: (§5)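 NCI ~60-line panel in RPMI-1640 with 5% fetal calf serum and 2 mM L-glutamine, pre-incubated 24 h. Compound in DMSO tested at five 10-fold concentrations (10^-4 to 10^-8 M) with 48 h continuous exposure. Growth measured by sulforhodamine B protein assay. GI50 (50% net growth inhibition), TGI (total inhibition) and LC50 (50% net cell death) derived from dose-response.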
# A549 [2] = assay: Cytotoxicity against human A549/ATCC cells after 48 hrs by SRB assay; assay type: functional; details: A549, 48 h; procedure, shortened: as §5
# SF-295 = assay: Cytotoxicity against human SF295 cells after 48 hrs by SRB assay; assay type: functional; details: SF-295, 48 h; procedure, shortened: as §2
# MDA-MB-231 = assay: Cytotoxicity against human MDA-MB-231 cells assessed as cell growth at 10 uM after 48 hrs by SRB assay; assay type: functional; details: MDA-MB-231, 48 h, read-out: Activity; procedure, shortened: as §1
# SN12C = assay: Cytotoxicity against human SN12C cells after 48 hrs by SRB assay; assay type: functional; procedure, shortened: as §4
# OVCAR-5 = assay: Cytotoxicity against human OVCAR5 cells after 48 hrs by SRB assay; assay type: functional; details: OVCAR-5, 48 h; procedure, shortened: as §2
# SK-MEL-5 = assay: Cytotoxicity against human SK-MEL-5 cells assessed as cell growth at 10 uM after 48 hrs by SRB assay; assay type: functional; details: SK-MEL-5, 48 h, read-out: Activity
# Procedure, shortened: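 NCI primary one-dose screen at 10^-5 M against the full panel of about 60 human tumour cell lines, run to the NCI Drug Evaluation Branch protocol.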
# HCT-15 = assay: Cytotoxicity against human HCT15 cells after 48 hrs by SRB assay; assay type: functional; details: HCT-15, 48 h; procedure, shortened: as §5
# HT-29 = assay: Cytotoxicity against human HT-29 cells assessed as cell growth at 10 uM after 48 hrs by SRB assay; assay type: functional; details: HT-29, 48 h, read-out: Activity; procedure, shortened: as §3
# DU-145 = assay: Cytotoxicity against human DU145 cells after 48 hrs by SRB assay; assay type: functional; details: DU-145, 48 h; procedure, shortened: as §5
# [3] = Toxicity in ip dosed athymic nude mouse assessed as body weight loss after 2 weeks; assay type: organism-based; details: in vivo
# Procedure, shortened: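 Maximum tolerated dose determination in athymic nude mice. Single ip injection of 400, 200 or 100 mg/kg, one mouse per dose. Compound solubilized in DMSO. Feed and water ad libitum. Mice observed 2 weeks for body weight loss, lethality and other toxicity signs; sacrificed if weight loss exceeds 20%.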
# SK-OV-3 = assay: Cytotoxicity against human SKOV3 cells after 48 hrs by SRB assay; assay type: functional; details: SK-OV-3, 48 h; procedure, shortened: as §4
# NCI-H226 = assay: Cytotoxicity against human NCI-H226 cells after 48 hrs by SRB assay; assay type: functional; details: NCI-H226, 48 h; procedure, shortened: as §2
# M14 = assay: Cytotoxicity against human M14 cells assessed as cell growth at 10 uM after 48 hrs by SRB assay; assay type: functional; details: M14, 48 h, read-out: Activity; procedure, shortened: as §1
# OVCAR-8 = assay: Cytotoxicity against human OVCAR8 cells assessed as cell growth at 10 uM after 48 hrs by SRB assay; assay type: functional; details: OVCAR-8, 48 h, read-out: Activity; procedure, shortened: as §1
# HOP-62 = assay: Cytotoxicity against human HOP62 cells after 48 hrs by SRB assay; assay type: functional; details: HOP-62, 48 h; procedure, shortened: as §5
compound,measurement,setting,value
CCc1ccc(-c2ccc(=O)n(-c3ccc(S(N)(=O)=O)cc3)n2)cc1,growth at 10 µM,KM12,13.6%
same,LC50,NCI/ADR-RES,> 100 µM
same,GI50,NCI/ADR-RES; read-out: GI50,0.314 µM
same,GI50,NCI/ADR-RES; read-out: pGI50 (converted),0.316 µM
same,TGI,NCI/ADR-RES; read-out: pTGI (converted),12.9 µM
same,growth at 10 µM,A498,40.3%
same,Activity,NCI-H522,inactive
same,growth at 10 µM,A549 [1],18%
same,LC50,TK-10,77.6 µM
same,GI50,TK-10; read-out: GI50,10.8 µM
same,GI50,TK-10; read-out: pGI50 (converted),11 µM
same,TGI,TK-10; read-out: pTGI (converted),28.8 µM
same,LC50,CCRF-CEM,> 100 µM
same,GI50,CCRF-CEM; read-out: GI50,0.786 µM
same,GI50,CCRF-CEM; read-out: pGI50 (converted),0.794 µM
same,TGI,CCRF-CEM; read-out: pTGI,> 100 µM
same,LC50,A549 [2],> 100 µM
same,GI50,A549 [2]; read-out: GI50,2.58 µM
same,GI50,A549 [2]; read-out: pGI50 (converted),2.57 µM
same,TGI,A549 [2]; read-out: pTGI,> 100 µM
same,LC50,SF-295,75.9 µM
same,GI50,SF-295; read-out: GI50,0.554 µM
same,GI50,SF-295; read-out: pGI50 (converted),0.55 µM
same,TGI,SF-295; read-out: pTGI (converted),17.4 µM
same,growth at 10 µM,MDA-MB-231,66.8%
same,LC50,SN12C,> 100 µM
same,GI50,SN12C; read-out: GI50,5.84 µM
same,GI50,SN12C; read-out: pGI50 (converted),5.89 µM
same,TGI,SN12C; read-out: pTGI,> 100 µM
same,LC50,OVCAR-5,> 100 µM
same,GI50,OVCAR-5; read-out: GI50,41.4 µM
same,GI50,OVCAR-5; read-out: pGI50 (converted),41.7 µM
same,TGI,OVCAR-5; read-out: pTGI,> 100 µM
same,growth at 10 µM,SK-MEL-5,12.9%
same,LC50,HCT-15,> 100 µM
same,GI50,HCT-15; read-out: GI50,0.661 µM
same,GI50,HCT-15; read-out: pGI50 (converted),0.661 µM
same,TGI,HCT-15; read-out: pTGI,> 100 µM
same,growth at 10 µM,HT-29,11.8%
same,LC50,DU-145,> 100 µM
same,GI50,DU-145; read-out: GI50,13.8 µM
same,GI50,DU-145; read-out: pGI50 (converted),13.8 µM
same,TGI,DU-145; read-out: pTGI,> 100 µM
same,MTD at 336 h,[3],400 mg/kg
same,LC50,SK-OV-3,> 100 µM
same,GI50,SK-OV-3; read-out: GI50,4.02 µM
same,GI50,SK-OV-3; read-out: pGI50 (converted),3.98 µM
same,TGI,SK-OV-3; read-out: pTGI,> 100 µM
same,LC50,NCI-H226,> 100 µM
same,GI50,NCI-H226; read-out: GI50,13.5 µM
same,GI50,NCI-H226; read-out: pGI50 (converted),13.5 µM
same,TGI,NCI-H226; read-out: pTGI,> 100 µM
same,growth at 10 µM,M14,17.7%
same,growth at 10 µM,OVCAR-8,51.2%
same,LC50,HOP-62,70.8 µM
same,GI50,HOP-62; read-out: GI50,2.48 µM
same,GI50,HOP-62; read-out: pGI50 (converted),2.45 µM
same,TGI,HOP-62; read-out: pTGI (converted),22.4 µM
